The values that follow come from ChEMBL document CHEMBL1130131, “12,13-isotaxanes: synthesis of new potent analogs and X-ray crystallographic confirmation of structure” (J Med Chem, 1997).

In assay [1] the test system is Mus musculus. The assay is described as follows: % T/C(is ratio of median survival time in the group receiving the optimal dose to median survival time in the vehicle control group X 100.) is measured in B16 melanoma cells at the dose of 50 ng/kg on the days 1 and 3(experiment 1). Type of assay: functional. Summed up:
(§1)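 B6D2F1 mice bearing intraperitoneally implanted B16 melanoma (method adapted from earlier work); test agent given iv on days 1 and 3, optimal total dose reported in ng/kg. %T/C = median survival time of the optimal-dose group divided by median survival time of the vehicle control group × 100. Values are individual results from two separate experiments.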

The subject of assay [2] is B16. Briefly: Concentration inducing 20% mitotic index for mitotic block in murine B16 melanoma cells. Type of assay: functional, Mus musculus. In outline:
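B16 melanoma cells were treated in culture, and mitotic index was measured by a method adapted from earlier work. The value is the drug concentration giving a 20% mitotic index.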

Assay [3] concerns Mus musculus. The assay is described as follows: % T/C(is ratio of median survival time in the group receiving the optimal dose to median survival time in the vehicle control group X 100.) is measured in B16 melanoma cells at the dose of 50 ng/kg on the days 1 and 3(experiment 2). Type of assay: functional. In outline: as §1
The subject of assay [4] is A2780. Briefly: Concentration of compound to inhibit the growth of human A2780 ovarian carcinoma cells(in vitro). It is filed as functional, cell-based.
The test system of assay [5] is Mus musculus. The assay is described as follows: % T/C was measured in B6D2F1 mice bearing ip-implanted B16 melanoma cells at the dose of 100n g/kg on the days 1 and 3. It is filed as functional. In outline: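 B6D2F1 mice bearing intraperitoneally implanted B16 melanoma received compound iv on days 1 and 3, with the total dose stated. %T/C = median survival time at the optimal dose ÷ median survival time of vehicle-treated controls × 100. The method was adapted from earlier work.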

For the compound `CC(=O)O[C@H]1C(=O)[C@]2(C)C=CC3OC[C@@]3(OC(C)=O)C2[C@H](OC(=O)c2ccccc2)[C@]2(O)CC(OC(=O)[C@H](O)[C@@H](NC(=O)NC(C)(C)C)c3ccccc3)=C(C)C1C2(C)C` (some centres undefined), the T/C in assay [1] was determined as 232%; in assay [3], 241%. Besides, the “Concentration giving 20% mitotic index” value in assay [2] is given as 10 nM. In assay [4], this compound came in with a concentration for half-maximal inhibition (IC50) of 0.5 nM.
On the same counts, the results for `CC(=O)O[C@H]1C(=O)[C@]23C[C@H]2CC2OC[C@@]2(OC(C)=O)C3[C@H](OC(=O)c2ccccc2)[C@]2(O)CC(OC(=O)[C@H](O)[C@@H](NC(=O)NC(C)(C)C)c3ccccc3)=C(C)C1C2(C)C` (some centres undefined) are 213%, 225%, 10 nM and 0.6 nM.
For `CC(=O)O[C@H]1C(=O)[C@]2(C)C=CC3OC[C@@]3(OC(C)=O)C2[C@H](OC(=O)c2ccccc2)[C@]2(O)CC(OC(=O)[C@H](O)[C@@H](NC(=O)OC(C)(C)C)c3ccccc3)=C(C)C1C2(C)C` (some centres undefined) the same measures were 181%, 181%, 10 nM and 1.2 nM.
On the same counts, the results for `CC(=O)O[C@@]12COC1C[C@@H]1C[C@@]13C(=O)[C@H](O)C1C(C)=C(OC(=O)[C@H](O)[C@@H](NC(=O)OC(C)(C)C)c4ccccc4)C[C@@](O)([C@@H](OC(=O)c4ccccc4)C23)C1(C)C` (some centres undefined) are 184%, 210%, 7 nM and 1.9 nM.
On to `CC(=O)O[C@@]12CO[C@@H]1C[C@H](O)[C@@]1(C)C(=O)[C@H](O)C3=C(C)[C@@H](OC(=O)[C@H](O)[C@@H](NC(=O)OC(C)(C)C)c4ccccc4)C[C@@](O)([C@@H](OC(=O)c4ccccc4)[C@H]21)C3(C)C.O.O.O` [DOCETAXEL], for which, in assay [2], the “Concentration giving 20% mitotic index” value is 15 nM. Moreover, 1.8 nM corresponded to half-maximal inhibition in assay [4] (IC50). This compound also came in with a T/C in assay [5] of 177%.
